Tested on: Fibroblast
Test: Multiplex assay against human fibroblast
Type: toxicity, cell-based
In short: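 With compound added, live cells were imaged on a CQ1 microscope at 37°C and 5% CO2; staining with Hoechst33342, BioTracker Green Microtubule Cytoskeleton Dye, MitoTracker Red and Annexin V Alexa Fluor 680 had been done at seeding. The CellPathfinder machine-learning gating scheme split cells into Hoechst high-intensity objects or normal cells, normal cells into healthy, pyknosed or fragmented nuclei, and pyknosed cells into mitotic or apoptotic. The tubulin, mitochondrial-mass and membrane-permeability phenotypes are per cents of healthy-nucleus cells.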

[1] = 12 h, 1 µM, compound concentration 1 uM, replicate 1
[2] = 12 h, 1 µM, compound concentration 1 uM, replicate 2
[3] = 12 h, 10 µM, compound concentration 10 uM, replicate 1
[4] = 12 h, 10 µM, compound concentration 10 uM, replicate 2
[5] = 24 h, 1 µM, compound concentration 1 uM, replicate 1
[6] = 24 h, 1 µM, compound concentration 1 uM, replicate 2
[7] = 24 h, 10 µM, compound concentration 10 uM, replicate 1
[8] = 24 h, 10 µM, compound concentration 10 uM, replicate 2
[9] = 48 h, 1 µM, compound concentration 1 uM, replicate 1
[10] = 48 h, 1 µM, compound concentration 1 uM, replicate 2
[11] = 48 h, 10 µM, compound concentration 10 uM, replicate 1
[12] = 48 h, 10 µM, compound concentration 10 uM, replicate 2

Question: How did the “Population Apoptotic (%)” value [1] turn out when N[C@](CC1c2ccccc2Oc2ccccc21)(C(=O)O)[C@H]1C[C@@H]1C(=O)O was run?
Answer: 44%

Question: What about the “Population Fragmented Nuclei (%)” value [1] of the same compound?
Answer: 12%

Question: And the “Population Healthy Nuclei (%)” value [1]?
Answer: 73%

Question: What about the “Population Hoechst High Intensity Objects (%)” value [1] of the same compound?
Answer: 4%

Question: And the “Population Membrane Permeable-Phenotype (%)” value [1]?
Answer: 0%

Question: What about the “Population Mitochondria Different-Phenotype (%)” value [1] of the same compound?
Answer: 1%

Question: What about the “Population Mitotic Cells (%)” value [1] of the same compound?
Answer: 56%

Question: And the “Population Normal (%)” value [1]?
Answer: 95%

Question: What about the “Population Pyknosed Nuclei (%)” value [1] of the same compound?
Answer: 13%

Question: What about the “Population Tubulin-Different-Phenotype (%)” value [1] of the same compound?
Answer: 27%

Question: What about the “Total Cell Count” value [1] of the same compound?
Answer: 189

Question: What about the “Population Apoptotic (%)” value [2] of the same compound?
Answer: 58%

Question: What about the “Population Fragmented Nuclei (%)” value [2] of the same compound?
Answer: 18%

Question: And the “Population Healthy Nuclei (%)” value [2]?
Answer: 59%

Question: And the “Population Hoechst High Intensity Objects (%)” value [2]?
Answer: 1%

Question: And the “Population Membrane Permeable-Phenotype (%)” value [2]?
Answer: 7%

Question: What about the “Population Mitotic Cells (%)” value [2] of the same compound?
Answer: 41%

Question: And the “Population Normal (%)” value [2]?
Answer: 98%

Question: And the “Population Pyknosed Nuclei (%)” value [2]?
Answer: 21%

Question: And the “Population Tubulin-Different-Phenotype (%)” value [2]?
Answer: 37%

Question: What about the “Total Cell Count” value [2] of the same compound?
Answer: 113

Question: What about the “Population Apoptotic (%)” value [3] of the same compound?
Answer: 50%

Question: And the “Population Fragmented Nuclei (%)” value [3]?
Answer: 13%

Question: What about the “Population Healthy Nuclei (%)” value [3] of the same compound?
Answer: 66%

Question: What about the “Population Hoechst High Intensity Objects (%)” value [3] of the same compound?
Answer: 1%

Question: What about the “Population Membrane Permeable-Phenotype (%)” value [3] of the same compound?
Answer: 2%

Question: What about the “Population Mitochondria Different-Phenotype (%)” value [3] of the same compound?
Answer: 2%

Question: What about the “Population Mitotic Cells (%)” value [3] of the same compound?
Answer: 50%

Question: And the “Population Normal (%)” value [3]?
Answer: 98%

Question: What about the “Population Pyknosed Nuclei (%)” value [3] of the same compound?
Answer: 20%

Question: And the “Population Tubulin-Different-Phenotype (%)” value [3]?
Answer: 22%

Question: And the “Total Cell Count” value [3]?
Answer: 203

Question: What about the “Population Apoptotic (%)” value [4] of the same compound?
Answer: 26%

Question: What about the “Population Fragmented Nuclei (%)” value [4] of the same compound?
Answer: 20%

Question: What about the “Population Healthy Nuclei (%)” value [4] of the same compound?
Answer: 59%

Question: And the “Population Hoechst High Intensity Objects (%)” value [4]?
Answer: 7%

Question: And the “Population Membrane Permeable-Phenotype (%)” value [4]?
Answer: 0%

Question: And the “Population Mitochondria Different-Phenotype (%)” value [4]?
Answer: 7%

Question: What about the “Population Mitotic Cells (%)” value [4] of the same compound?
Answer: 73%

Question: What about the “Population Normal (%)” value [4] of the same compound?
Answer: 92%

Question: And the “Population Tubulin-Different-Phenotype (%)” value [4]?
Answer: 33%

Question: And the “Total Cell Count” value [4]?
Answer: 119

Question: What about the “Population Apoptotic (%)” value [5] of the same compound?
Answer: 68%

Question: And the “Population Fragmented Nuclei (%)” value [5]?
Answer: 12%

Question: What about the “Population Healthy Nuclei (%)” value [5] of the same compound?
Answer: 73%

Question: And the “Population Hoechst High Intensity Objects (%)” value [5]?
Answer: 2%

Question: And the “Population Membrane Permeable-Phenotype (%)” value [5]?
Answer: 2%

Question: And the “Population Mitochondria Different-Phenotype (%)” value [5]?
Answer: 2%

Question: And the “Population Mitotic Cells (%)” value [5]?
Answer: 32%

Question: And the “Population Normal (%)” value [5]?
Answer: 97%

Question: And the “Population Pyknosed Nuclei (%)” value [5]?
Answer: 13%

Question: And the “Population Tubulin-Different-Phenotype (%)” value [5]?
Answer: 25%

Question: What about the “Total Cell Count” value [5] of the same compound?
Answer: 183

Question: What about the “Population Apoptotic (%)” value [6] of the same compound?
Answer: 33%

Question: And the “Population Fragmented Nuclei (%)” value [6]?
Answer: 27%

Question: And the “Population Healthy Nuclei (%)” value [6]?
Answer: 49%

Question: And the “Population Hoechst High Intensity Objects (%)” value [6]?
Answer: 4%

Question: What about the “Population Membrane Permeable-Phenotype (%)” value [6] of the same compound?
Answer: 6%

Question: And the “Population Mitochondria Different-Phenotype (%)” value [6]?
Answer: 1%

Question: What about the “Population Mitotic Cells (%)” value [6] of the same compound?
Answer: 66%

Question: And the “Population Normal (%)” value [6]?
Answer: 95%

Question: What about the “Population Pyknosed Nuclei (%)” value [6] of the same compound?
Answer: 22%

Question: What about the “Population Tubulin-Different-Phenotype (%)” value [6] of the same compound?
Answer: 44%

Question: And the “Total Cell Count” value [6]?
Answer: 123

Question: And the “Population Apoptotic (%)” value [7]?
Answer: 57%

Question: And the “Population Fragmented Nuclei (%)” value [7]?
Answer: 10%

Question: And the “Population Healthy Nuclei (%)” value [7]?
Answer: 68%

Question: What about the “Population Hoechst High Intensity Objects (%)” value [7] of the same compound?
Answer: 1%

Question: What about the “Population Membrane Permeable-Phenotype (%)” value [7] of the same compound?
Answer: 1%

Question: What about the “Population Mitochondria Different-Phenotype (%)” value [7] of the same compound?
Answer: 3%

Question: And the “Population Mitotic Cells (%)” value [7]?
Answer: 42%

Question: What about the “Population Normal (%)” value [7] of the same compound?
Answer: 98%

Question: And the “Population Pyknosed Nuclei (%)” value [7]?
Answer: 20%

Question: And the “Population Tubulin-Different-Phenotype (%)” value [7]?
Answer: 30%

Question: And the “Total Cell Count” value [7]?
Answer: 193

Question: And the “Population Apoptotic (%)” value [8]?
Answer: 35%

Question: What about the “Population Fragmented Nuclei (%)” value [8] of the same compound?
Answer: 18%

Question: What about the “Population Healthy Nuclei (%)” value [8] of the same compound?
Answer: 66%

Question: What about the “Population Hoechst High Intensity Objects (%)” value [8] of the same compound?
Answer: 2%

Question: What about the “Population Mitochondria Different-Phenotype (%)” value [8] of the same compound?
Answer: 4%

Question: What about the “Population Mitotic Cells (%)” value [8] of the same compound?
Answer: 64%

Question: What about the “Population Normal (%)” value [8] of the same compound?
Answer: 97%

Question: And the “Population Pyknosed Nuclei (%)” value [8]?
Answer: 15%

Question: And the “Population Tubulin-Different-Phenotype (%)” value [8]?
Answer: 34%

Question: And the “Total Cell Count” value [8]?
Answer: 113

Question: And the “Population Apoptotic (%)” value [9]?
Answer: 62%

Question: And the “Population Fragmented Nuclei (%)” value [9]?
Answer: 17%

Question: What about the “Population Healthy Nuclei (%)” value [9] of the same compound?
Answer: 68%

Question: What about the “Population Hoechst High Intensity Objects (%)” value [9] of the same compound?
Answer: 2%

Question: What about the “Population Membrane Permeable-Phenotype (%)” value [9] of the same compound?
Answer: 0%

Question: What about the “Population Mitochondria Different-Phenotype (%)” value [9] of the same compound?
Answer: 2%

Question: And the “Population Mitotic Cells (%)” value [9]?
Answer: 37%

Question: And the “Population Normal (%)” value [9]?
Answer: 97%

Question: And the “Population Pyknosed Nuclei (%)” value [9]?
Answer: 14%

Question: And the “Population Tubulin-Different-Phenotype (%)” value [9]?
Answer: 26%

Question: What about the “Total Cell Count” value [9] of the same compound?
Answer: 189

Question: What about the “Population Apoptotic (%)” value [10] of the same compound?
Answer: 23%

Question: What about the “Population Fragmented Nuclei (%)” value [10] of the same compound?
Answer: 36%

Question: What about the “Population Healthy Nuclei (%)” value [10] of the same compound?
Answer: 48%

Question: And the “Population Hoechst High Intensity Objects (%)” value [10]?
Answer: 8%

Question: What about the “Population Membrane Permeable-Phenotype (%)” value [10] of the same compound?
Answer: 9%

Question: And the “Population Mitochondria Different-Phenotype (%)” value [10]?
Answer: 5%

Question: And the “Population Mitotic Cells (%)” value [10]?
Answer: 76%

Question: What about the “Population Normal (%)” value [10] of the same compound?
Answer: 91%

Question: And the “Population Tubulin-Different-Phenotype (%)” value [10]?
Answer: 65%

Question: And the “Total Cell Count” value [10]?
Answer: 125

Question: What about the “Population Apoptotic (%)” value [11] of the same compound?
Answer: 45%

Question: What about the “Population Fragmented Nuclei (%)” value [11] of the same compound?
Answer: 14%

Question: And the “Population Healthy Nuclei (%)” value [11]?
Answer: 68%

Question: What about the “Population Hoechst High Intensity Objects (%)” value [11] of the same compound?
Answer: 5%

Question: And the “Population Membrane Permeable-Phenotype (%)” value [11]?
Answer: 1%

Question: What about the “Population Mitochondria Different-Phenotype (%)” value [11] of the same compound?
Answer: 2%

Question: And the “Population Mitotic Cells (%)” value [11]?
Answer: 54%

Question: And the “Population Normal (%)” value [11]?
Answer: 94%

Question: What about the “Population Pyknosed Nuclei (%)” value [11] of the same compound?
Answer: 16%

Question: What about the “Population Tubulin-Different-Phenotype (%)” value [11] of the same compound?
Answer: 32%

Question: And the “Total Cell Count” value [11]?
Answer: 198

Question: What about the “Population Apoptotic (%)” value [12] of the same compound?
Answer: 27%

Question: And the “Population Fragmented Nuclei (%)” value [12]?
Answer: 27%

Question: What about the “Population Healthy Nuclei (%)” value [12] of the same compound?
Answer: 63%

Question: What about the “Population Hoechst High Intensity Objects (%)” value [12] of the same compound?
Answer: 3%

Question: And the “Population Membrane Permeable-Phenotype (%)” value [12]?
Answer: 2%

Question: And the “Population Mitotic Cells (%)” value [12]?
Answer: 72%

Question: What about the “Population Normal (%)” value [12] of the same compound?
Answer: 96%

Question: And the “Population Pyknosed Nuclei (%)” value [12]?
Answer: 9%

Question: What about the “Population Tubulin-Different-Phenotype (%)” value [12] of the same compound?
Answer: 28%

Question: What about the “Total Cell Count” value [12] of the same compound?
Answer: 115

Source: ChEMBL document CHEMBL5058577, “EUbOPEN Chemogenomics Library 2 (Multiplex)” (2022)
